Experiments:
[1] = target: T1, Angiotensin-converting enzyme (Oryctolagus cuniculus, UniProt P12822); experiment: Evaluation of in vitro inhibitory activity against Angiotensin I converting enzyme
T1 sequence (P12822 whole entry): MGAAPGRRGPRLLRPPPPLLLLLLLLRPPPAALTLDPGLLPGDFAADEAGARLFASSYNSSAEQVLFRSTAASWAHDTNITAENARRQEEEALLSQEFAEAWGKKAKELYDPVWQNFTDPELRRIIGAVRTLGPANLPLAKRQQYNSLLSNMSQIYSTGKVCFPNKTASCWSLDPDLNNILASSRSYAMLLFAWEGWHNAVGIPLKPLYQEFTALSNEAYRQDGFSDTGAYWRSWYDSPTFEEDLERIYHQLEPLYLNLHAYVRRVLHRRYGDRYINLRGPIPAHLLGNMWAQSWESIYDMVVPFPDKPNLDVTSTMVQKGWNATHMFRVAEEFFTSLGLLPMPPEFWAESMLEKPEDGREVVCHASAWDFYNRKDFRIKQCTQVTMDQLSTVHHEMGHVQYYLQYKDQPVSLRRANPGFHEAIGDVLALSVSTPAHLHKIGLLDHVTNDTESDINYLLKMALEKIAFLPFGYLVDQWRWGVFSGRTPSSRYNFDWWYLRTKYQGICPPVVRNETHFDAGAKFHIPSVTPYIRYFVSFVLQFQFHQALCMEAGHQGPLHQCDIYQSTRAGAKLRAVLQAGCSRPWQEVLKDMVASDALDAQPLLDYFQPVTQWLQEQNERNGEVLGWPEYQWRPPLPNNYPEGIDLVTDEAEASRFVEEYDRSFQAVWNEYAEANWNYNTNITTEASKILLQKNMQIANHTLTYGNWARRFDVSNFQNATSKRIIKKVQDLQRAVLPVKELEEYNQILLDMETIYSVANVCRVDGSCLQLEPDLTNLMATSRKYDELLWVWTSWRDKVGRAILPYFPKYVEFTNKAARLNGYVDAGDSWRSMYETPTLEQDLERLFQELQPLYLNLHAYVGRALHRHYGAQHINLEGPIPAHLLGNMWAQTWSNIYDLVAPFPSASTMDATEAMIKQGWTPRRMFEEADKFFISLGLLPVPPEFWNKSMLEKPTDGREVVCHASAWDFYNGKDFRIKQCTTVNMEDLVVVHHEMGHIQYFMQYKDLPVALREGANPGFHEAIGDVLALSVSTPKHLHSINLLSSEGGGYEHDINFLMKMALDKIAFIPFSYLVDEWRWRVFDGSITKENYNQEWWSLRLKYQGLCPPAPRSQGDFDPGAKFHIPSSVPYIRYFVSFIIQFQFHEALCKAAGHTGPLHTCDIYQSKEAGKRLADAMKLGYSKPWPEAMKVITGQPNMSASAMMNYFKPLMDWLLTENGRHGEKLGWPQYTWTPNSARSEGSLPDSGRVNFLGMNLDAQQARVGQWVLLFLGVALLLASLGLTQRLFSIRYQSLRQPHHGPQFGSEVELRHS
In short: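 Rabbit lung ACE in 300 mM NaCl, 100 mM KH2PO4 (pH 8.3). Enzyme and drug mixed, then hippurylhistidylleucine (2 mg/mL stock) added and incubated 75 min at room temperature. Stopped with 1 N NaOH, o-phthalaldehyde added for 10 min at 25 °C, acidified with HCl, OD read at 360 nm.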

Neprilysin = target: T2, Neprilysin (Rattus norvegicus, UniProt P07861); experiment: Evaluation of in vitro inhibitory activity against Neutral endopeptidase
T2 sequence (P07861 whole entry): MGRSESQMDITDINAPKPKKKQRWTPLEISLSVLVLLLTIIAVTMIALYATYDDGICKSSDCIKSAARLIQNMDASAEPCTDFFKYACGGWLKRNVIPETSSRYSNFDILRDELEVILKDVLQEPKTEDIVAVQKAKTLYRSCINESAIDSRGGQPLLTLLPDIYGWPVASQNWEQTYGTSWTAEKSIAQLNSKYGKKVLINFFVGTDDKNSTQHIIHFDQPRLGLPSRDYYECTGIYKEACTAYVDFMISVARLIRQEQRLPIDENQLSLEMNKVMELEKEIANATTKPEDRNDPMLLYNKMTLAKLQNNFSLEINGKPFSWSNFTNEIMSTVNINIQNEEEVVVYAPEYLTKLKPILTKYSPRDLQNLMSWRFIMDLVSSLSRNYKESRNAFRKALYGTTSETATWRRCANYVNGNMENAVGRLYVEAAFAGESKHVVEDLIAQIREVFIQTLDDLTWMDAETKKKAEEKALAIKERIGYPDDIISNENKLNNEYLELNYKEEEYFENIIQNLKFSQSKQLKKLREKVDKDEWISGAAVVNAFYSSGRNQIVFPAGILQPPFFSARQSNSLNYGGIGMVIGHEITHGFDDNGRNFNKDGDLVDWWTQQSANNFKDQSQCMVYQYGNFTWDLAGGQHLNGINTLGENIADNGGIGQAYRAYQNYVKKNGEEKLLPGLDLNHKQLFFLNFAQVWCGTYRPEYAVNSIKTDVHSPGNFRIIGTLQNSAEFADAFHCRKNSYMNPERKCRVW
In short: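 Rat kidney cortex membrane homogenate (4.2 μg protein) preincubated 10 min at 25 °C with increasing inhibitor concentrations. Then 500 μM GAAP (final) in 50 mM Tris pH 7.4 with leucine aminopeptidase M, 25 min at 25 °C. Done in duplicate; IC50 from curves of seven points near the IC50.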

[2] = target: T3, Angiotensin-converting enzyme (Rattus norvegicus) (UniProt P47820); experiment: Evaluation of plasma inhibition of Angiotensin I converting enzyme activity in conscious rat 1 hour after intravenous administration at a dose of 10 mg/kg; assay type: functional, organism-based; design: dose 10 mg/kg
T3 sequence (whole entry): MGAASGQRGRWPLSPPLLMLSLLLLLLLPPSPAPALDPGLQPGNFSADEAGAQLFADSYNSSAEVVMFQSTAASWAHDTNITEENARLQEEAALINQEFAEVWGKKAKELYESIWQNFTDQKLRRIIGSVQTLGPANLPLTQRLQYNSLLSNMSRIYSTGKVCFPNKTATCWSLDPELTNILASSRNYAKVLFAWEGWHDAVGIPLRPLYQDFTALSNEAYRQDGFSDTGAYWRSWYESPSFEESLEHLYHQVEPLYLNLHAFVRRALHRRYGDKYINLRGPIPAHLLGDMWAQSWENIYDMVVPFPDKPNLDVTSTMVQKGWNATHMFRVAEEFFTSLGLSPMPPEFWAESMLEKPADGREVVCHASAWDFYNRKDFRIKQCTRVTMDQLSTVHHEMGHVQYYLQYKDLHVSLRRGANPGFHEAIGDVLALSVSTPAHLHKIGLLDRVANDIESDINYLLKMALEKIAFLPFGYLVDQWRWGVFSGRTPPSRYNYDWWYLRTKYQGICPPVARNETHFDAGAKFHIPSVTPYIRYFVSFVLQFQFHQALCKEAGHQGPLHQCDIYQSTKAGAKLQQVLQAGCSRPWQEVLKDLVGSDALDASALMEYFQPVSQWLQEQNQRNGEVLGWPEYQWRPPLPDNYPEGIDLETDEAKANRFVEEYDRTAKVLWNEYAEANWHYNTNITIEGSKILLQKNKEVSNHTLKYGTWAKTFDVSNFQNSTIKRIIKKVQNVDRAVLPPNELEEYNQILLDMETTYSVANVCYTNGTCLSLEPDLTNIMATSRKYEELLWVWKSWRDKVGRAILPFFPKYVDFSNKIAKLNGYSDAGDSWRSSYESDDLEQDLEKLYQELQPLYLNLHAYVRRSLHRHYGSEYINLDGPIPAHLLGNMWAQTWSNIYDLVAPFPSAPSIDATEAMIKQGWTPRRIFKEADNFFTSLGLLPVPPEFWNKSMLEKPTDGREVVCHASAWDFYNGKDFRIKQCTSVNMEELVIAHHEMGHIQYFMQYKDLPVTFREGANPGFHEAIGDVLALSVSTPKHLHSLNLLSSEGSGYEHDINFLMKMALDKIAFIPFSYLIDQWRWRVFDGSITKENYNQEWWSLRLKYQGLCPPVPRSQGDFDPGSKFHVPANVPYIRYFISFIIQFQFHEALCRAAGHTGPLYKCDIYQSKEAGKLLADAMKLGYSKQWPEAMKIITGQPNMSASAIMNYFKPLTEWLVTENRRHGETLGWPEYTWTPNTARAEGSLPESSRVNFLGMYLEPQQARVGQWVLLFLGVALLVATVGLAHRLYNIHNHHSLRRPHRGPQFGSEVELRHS
In short: (§1)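 Male conscious normotensive Sprague-Dawley rats (275-390 g) fitted the day before with femoral arterial and venous catheters under methohexital anesthesia. Three angiotensin-I challenges (300 ng/kg iv) given as baseline. Compound given iv, ia or po (12.3 mg/kg po dose in 3% cornstarch at 1 mg/mL), then AI challenges repeated at set times. Pressor response compared with the mean baseline response and expressed as % inhibition.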

[3] = target: T3, Angiotensin-converting enzyme (Rattus norvegicus); experiment: Evaluation of plasma inhibition of Angiotensin I converting enzyme activity in conscious rat 2 hours after ia administration at a dose of 10 mg/kg; assay type: functional, organism-based; design: dose 10 mg/kg; in short: as §1
[4] = target: T3, Angiotensin-converting enzyme (Rattus norvegicus); experiment: Evaluation of plasma inhibition of Angiotensin I converting enzyme activity in conscious rat 4 hours after ia administration at a dose of 10 mg/kg; assay type: functional, organism-based; design: dose 10 mg/kg; in short: as §1
[5] = target: T3, Angiotensin-converting enzyme (Rattus norvegicus); experiment: Evaluation of plasma inhibition of Angiotensin I converting enzyme activity in conscious rat 1 hour after ia administration at a dose of 10 mg/kg; assay type: functional, organism-based; design: dose 10 mg/kg; in short: as §1
[6] = target: T3, Angiotensin-converting enzyme (Rattus norvegicus); experiment: Evaluation of plasma inhibition of Angiotensin I converting enzyme activity in conscious rat 6 hours after ia administration at a dose of 10 mg/kg; assay type: functional, organism-based; design: dose 10 mg/kg; in short: as §1
[7] = target: T3, Angiotensin-converting enzyme (Rattus norvegicus); experiment: Evaluation of plasma inhibition of Angiotensin I converting enzyme activity in conscious rat 1 hour after peroral administration at a dose of 12.3 mg/kg; assay type: functional, organism-based; design: dose 12.3 mg/kg; in short: as §1
[8] = target: T3, Angiotensin-converting enzyme (Rattus norvegicus); experiment: Evaluation of plasma inhibition of Angiotensin I converting enzyme activity in conscious rat 2 hours after peroral administration at a dose of 12.3 mg/kg; assay type: functional, organism-based; design: dose 12.3 mg/kg; in short: as §1
[9] = target: T3, Angiotensin-converting enzyme (Rattus norvegicus); experiment: Evaluation of plasma inhibition of Angiotensin I converting enzyme activity in conscious rat 4 hours after peroral administration at a dose of 12.3 mg/kg; assay type: functional, organism-based; design: dose 12.3 mg/kg; in short: as §1
[10] = target: T3, Angiotensin-converting enzyme (Rattus norvegicus); experiment: Evaluation of plasma inhibition of Angiotensin I converting enzyme activity in conscious rat 6 hours after peroral administration at a dose of 12.3 mg/kg; assay type: functional, organism-based; design: dose 12.3 mg/kg; in short: as §1
[11] = target: T3, Angiotensin-converting enzyme (Rattus norvegicus); experiment: Evaluation of plasma inhibition of Angiotensin I converting enzyme activity in conscious rat 2 hours after intravenous administration at a dose of 10 mg/kg; assay type: functional, organism-based; design: dose 10 mg/kg; in short: as §1
[12] = target: T3, Angiotensin-converting enzyme (Rattus norvegicus); experiment: Evaluation of plasma inhibition of Angiotensin I converting enzyme activity in conscious rat 2 hour after oral administration at a dose of 10 mg/kg; assay type: functional, organism-based; design: dose 10 mg/kg
[13] = target: T3, Angiotensin-converting enzyme (Rattus norvegicus); experiment: Evaluation of plasma inhibition of Angiotensin I converting enzyme activity in conscious rat 6 hour after oral administration at a dose of 10 mg/kg; assay type: functional, organism-based; design: dose 10 mg/kg; in short: as §1
[14] = target: T3, Angiotensin-converting enzyme (Rattus norvegicus); experiment: Evaluation of plasma inhibition of Angiotensin I converting enzyme activity in conscious rat 1 hour after oral administration at a dose of 10 mg/kg; assay type: functional, organism-based; design: dose 10 mg/kg
[15] = target: T3, Angiotensin-converting enzyme (Rattus norvegicus); details: Plasma; 10 mg/kg

`COc1ccc(C[C@H](NC(=O)C2(NC(=O)[C@@H](S)C(C)C)CCCC2)C(=O)O)cc1` gave an IC50 [1] of 19 nM and an IC50 (Neprilysin) of 2.2 nM.
`O=C(O)[C@H](Cc1ccc(O)cc1)NC(=O)C1(NC(=O)C2(S)CCCC2)CCCC1` gave an IC50 [1] of 17 nM, an inhibition [2] of 3% and an IC50 (Neprilysin) of 5.2 nM.
`CC(C)[C@H](S)C(=O)N[C@@H](Cc1ccc(-c2ccccc2)cc1)C(=O)N[C@@H](Cc1ccc(O)cc1)C(=O)O` showed an IC50 [1] of 62 nM.
Compound `O=C(O)CN1C(=O)[C@@H](N[C@@H](CCc2ccccc2)C(=O)O)CCc2ccccc21` has an inhibition [3] of 74%, an inhibition [4] of 27% and an inhibition [5] of 100%. The inhibition [6] was 7%.
`CCOC(=O)[C@H](Cc1c[nH]c2ccccc12)NC(=O)C1(NC(=O)[C@@H](SC(C)=O)C(C)C)CCCC1` gave an inhibition [7] of 83%, an inhibition [8] of 72% and an inhibition [9] of 71%. For the same compound, the inhibition [10] was 64%.
`CC(C)[C@H](S)C(=O)NC1(C(=O)N[C@@H](Cc2cccnc2)C(=O)O)CCCC1` gave an IC50 [1] of 37 nM and an IC50 (Neprilysin) of 3.1 nM.
`CC(C)[C@H](S)C(=O)NC1(C(=O)N[C@@H](Cc2ccc(O)cc2)C(=O)O)CCCCC1` was tested, and the IC50 [1] was 33 nM, the inhibition [11] was 10% and the inhibition [2] was 22%. It also gave an IC50 (Neprilysin) of 8.7 nM.
For `CC(C)[C@H](S)C(=O)NC1(C(=O)N[C@@H](Cc2ccc(-c3ccccc3)cc2)C(=O)O)CCCC1`, the IC50 [1] was 139 nM and the IC50 (Neprilysin) was 16 nM.
For `CC(C)CC(NP(=O)(O)OC1O[C@@H](C)[C@H](O)[C@@H](O)[C@H]1O)C(=O)N[C@@H](Cc1c[nH]c2ccccc12)C(=O)O` (single isomer, unassigned) [PHOSPHORAMIDON], the IC50 (Neprilysin) was 26 nM.
With `C[C@H](CS)C(=O)N1CCC[C@H]1C(=O)O` the inhibition [12] was 78%, the inhibition [3] was 60% and the inhibition [4] was 26%. The inhibition [13] was 13%, the inhibition [5] was 96% and the inhibition [14] was 100%. It also gave an inhibition [6] of 3% and an inhibition [15] of 36%.
`CC(C)[C@H](S)C(=O)NC1(C(=O)N[C@@H](Cc2c[nH]c3ccc(O)cc23)C(=O)O)CCCC1` showed an IC50 [1] of 13 nM and an IC50 (Neprilysin) of 2 nM.
Compound `CC(C)[C@H](S)C(=O)NC1(C(=O)N[C@@H](Cc2ccc(O)cc2)C(=O)O)CC2CCC1C2` (stereo not given in full) has an IC50 [1] of 65 nM and an IC50 (Neprilysin) of 15 nM.
